Measurements taken from ChEMBL document CHEMBL3739324, “Characterization and Biological Evaluation of Diterpenoids from Casearia graveolens” (J Nat Prod, 2015).
Active and inactive are the calls of the source. No cut-off for these calls is given here.

What was measured:
[1] = test system: PC-12; experiment: Induction of neurite outgrowth in rat PC12 cells incubated for 96 hrs by phase contrast microscopy; format: functional, cell-based
Procedure, shortened: (§1)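 PC12 cells grown at 37 °C in DMEM with 5% FBS, 5% horse serum, penicillin/streptomycin, 5% CO2. Dissociated with 1 mM EGTA in PBS for 15 min, seeded at 3 × 10^4 cells/well on poly-L-lysine. After 24 h, switched to medium with 1% FBS, 1% HS, graded compound levels, with or without NGF (20 ng/mL; 100 ng/mL positive control), for 96 h.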

[2] = test system: PC-12; experiment: Stimulation of NGF-mediated neurite outgrowth in rat PC12 cells incubated for 96 hrs by phase contrast microscopy; format: functional, cell-based; conditions: for EC50: PC-12, 96 h; procedure, shortened: as §1

SMILES: C=CC(=C)CC[C@]1(C)[C@H](C)C[C@H](OC)[C@@]23C(=C[C@H](O)C[C@@H]12)[C@@H](OC)O[C@H]3OC
- Activity [1]: inactive
- EC50 [2]: 3.3 µM

SMILES: C=CC(=C)CC[C@]1(C)[C@H](C)CC[C@@]23[C@H](OC(C)=O)O[C@H](OC(=O)CCC)[C@@H]2CC(=O)C[C@@H]13
- Activity [2]: inactive

SMILES: C=CC(=C)CC[C@]1(C)[C@H](C)CC[C@@]23C(=C[C@H](OC(=O)CCC)C[C@@H]12)[C@@H](OC(C)=O)O[C@H]3OC(C)=O
- Activity [2]: inactive

SMILES: C=CC(=C)CC[C@]1(C)[C@H](C)CC[C@@]23C(=C[C@H](OC(=O)CCC)C[C@@H]12)[C@@H](OC(=O)CCC)O[C@H]3OC(C)=O
- Activity [2]: inactive

SMILES: C=CC(=C)CC[C@]1(C)[C@H](C)C[C@H](OC)[C@@]23C(=C[C@H](OC(=O)CCC)C[C@@H]12)[C@@H](OC)O[C@H]3OC(C)=O
- Activity [1]: inactive
- EC50 [2]: 20.6 µM

SMILES: C=CC(=C)CC[C@]1(C)[C@H](C)C[C@H](OC)[C@@]23C(=C[C@H](OC(=O)CC)C[C@@H]12)[C@@H](OC)O[C@H]3OC(C)=O
- Activity [1]: inactive
- EC50 [2]: 4.4 µM

SMILES: C=CC(=C)CC[C@]1(C)[C@H](C)CC[C@@]23C(=C[C@H](O)C[C@@H]12)[C@@H](OC)O[C@H]3OC(C)=O
- Activity [2]: inactive

SMILES: C=CC(=C)CC[C@]1(C)[C@H](C)CC[C@@]23C(=C[C@H](O)C[C@@H]12)[C@@H](OC(=O)CCC)O[C@H]3OC(C)=O
- Activity [2]: inactive

SMILES: C=CC(=C)CC[C@]1(C)[C@H](C)C[C@H](OC)[C@@]23C(=C[C@H](OC(=O)CCC)C[C@@H]12)[C@@H](OC(C)=O)O[C@H]3OC(C)=O
- Activity [1]: inactive
- EC50 [2]: 28.7 µM

SMILES: C=CC(=C)CC[C@]1(C)[C@H](C)C[C@H](OC)[C@@]23C(=C[C@H](OC(=O)CC)C[C@@H]12)[C@@H](OC(=O)CCC)O[C@H]3OC(C)=O
- Activity [1]: inactive
- EC50 [2]: > 45 µM
